SR-BI DiI-HDL act: enhances SR-BI lipid uptake from DiI-HDL; 320,000 compounds, 0.096% hits; CHO ldlA[mSR-BI] cells, DiI-HDL uptake fluorescence, 3 h; 100 = double the neutral-control signal; AID 504775; activation, % at 12.5 µM;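 active means mean replicate activation of at least 60% and every replicate at or above 60%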;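 further: 0% = median plate neutral-control signal and 100% = twice that signal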
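Material – SR-BI-overexpressing, LDLR-lacking CHO cells · Medium – BSA-supplemented, HEPES-buffered Ham's F12, pH 7.4 · Doses – single concentration · Times – compound with DiI-HDL co-incubation, 3 h at 37 °C · Measured by – bottom-read fluorescence, 550/595 nm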
AHR act: activators of human aryl hydrocarbon receptor; P35869; AHR-responsive luciferase reporter cells, luminescence; activation, % at 5 µM; 320,000 compounds, 2.5% hits; AID 2796; in the data active means activation above about 47%;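 further: 0% = vehicle wells and 100% = reference agonist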
SR-BI HDL uptake: blocks mouse SR-BI lipid uptake from DiI-HDL; AID 488896; Q61009; 320,000 compounds, 0.96% hits; inhibition, % at 12.5 µM; ldlA[mSR-BI] CHO cells, DiI-HDL uptake fluorescence, 3 h;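 active means mean replicate inhibition of at least 70% and a set share of replicates each scoring 70 or more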;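 further: 0% = median of neutral control wells and 100% = median of positive control wells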
GAA850 FXN act: activators of GAA850 frataxin (FXN) promoter. HEK293 lucGAA850 FXN promoter luciferase reporter, 24 h; percent of 10 µM SAHA response. activation, % at 6 µM. 360,000 compounds, 0.56% hits. AID 540364;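 active means activation above the average of all compounds screened plus 3 SD, cutoff fixed separately per campaign, cut at about 7.5% in these data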;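 further: 0% = DMSO wells and 100% = 10 µM SAHA wells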
ABCB6 inh MLPCN: human ABCB6 transporter inhibition | Q9NP58 | K562-ABCB6 porphyrin accumulation, flow cytometry, 1 h; hits give low values | fluorescence ratio to DMSO, % at 10 µM | 360,000 compounds, 0.19% hits;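 active means fluorescence ratio to DMSO below 75%, the collection mean minus 3 SD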;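 further: signal is porphyrin accumulated inside mitochondria; 100% equals median channel fluorescence of DMSO control wells; lower ratio means ABCB6 inhibition with less porphyrin fluorescence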
HIF activator: HIF pathway transcriptional activation | U2OS HRE-luciferase reporter, luminescence; normalized: DMSO 0%, desferrioxamine 100% | activation, % at 7.5 µM (by protocol) | 300,000 compounds, 0.32% hits;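 active means mean activation of at least 10% of the iron chelator positive control signal, with at least half of replicates also reaching 10%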
An asterisk follows results filed as active; ? = inconclusive; . = no result given. Hits are enriched below; roughly 3.9% of the tested compounds scored in any of these assays.

SMILES	SR-BI DiI-HDL act	AHR act	SR-BI HDL uptake	GAA850 FXN act	ABCB6 inh MLPCN	HIF activator
COc1ccc(NC(=O)N2CCN(c3nc4ccccc4n3C(C)C)CC2)cc1	-81.3	-4.0	81.3*	-0.4	96.0	0.8
COc1ccc2c(c1)CCc1c(C(=O)NCc3ccco3)noc1-2	-3.7	2.8	3.7	4.4	120.0	1.7
Cc1ccc(/C=N/NC(=O)c2c[nH]c3ccccc23)s1	9.8	50.5*	-9.8	6.4	101.0	2.5
Cc1ccc(/C=N/NC(=O)c2c[nH]c3ccccc23)o1	28.6	71.8*	-28.6	5.0	100.0	1.4
COc1cccc(NC(=O)c2ccc(NC(C)=O)cc2)c1	-15.1	4.8	15.1	2.4	101.0	0.5
CC1=NN(C(=S)Nc2ccccc2)C(c2ccccc2)C1 (configuration not stated)	0.2	-0.6	-0.2	1.1	99.0	0.3
C=C(C)C(COc1c2occc2cc2ccc(=O)oc12)OC(C)(C)C(O)COc1c2occc2cc2ccc(=O)oc12 (configuration not stated)	7.9	77.6*	-7.9	-1.0	98.0	.
O=C(Nc1ccccn1)C(=O)Nc1ccccn1	15.1	3.8	-15.1	5.9	95.0	1.4
CCOC(=O)c1[nH]c(C)c(C(=O)OCc2ccc(C)cc2)c1C	0.0	6.7	0.0	-2.0	168.0	1.3
COc1ccccc1NC(=O)NC(=O)c1ccccc1	-37.3	48.8*	37.3	5.0	95.0	3.3
O=c1[nH]c(/C=C/c2ccc(OC(F)F)cc2)nc2c1cnn2-c1ccccc1	13.0	75.3*	-13.0	2.2	103.0	0.0
COc1ccc(C)cc1NC(=O)NNC(=O)c1cc2ccccc2cc1O	-117.3	14.4	117.3*	0.6	96.0	0.2
COc1ccc(OC)c2c1sc(=NC(=O)c1cccc(N3C(=O)CCC3=O)c1)n2C	-77.3	70.0*	77.3*	5.8	99.0	0.0
S=C(NCc1cccs1)Nc1cccc(Cl)c1Cl	31.2	6.1	-31.2	0.0	87.0	0.7
CCCCNc1nnc(CCn2nc(C)c(Br)c2C)s1	14.7	-0.4	-14.7	3.0	99.0	0.1
Cc1cc(N2CCN(C)CC2)nc2ccc(NC(=S)N3CCN(c4ccccn4)CC3)cc12	.	4.6	.	2.6	93.0	1.2
Cc1ccc(S(=O)(=O)N2CC(O)C[C@H]2C(=O)OCC(=O)N2CCN(c3ccc(F)cc3)CC2)cc1C (some centres not stated)	-0.9	.	0.9	0.4	96.0	.
O=C1CC(CC(=O)N/N=C/c2ccccc2[N+](=O)[O-])=NN1	1.1	47.4*	-1.1	1.5	102.0	0.1
CCN1CCN(C(=O)CCc2ccc(S(=O)(=O)NCCc3ccccc3)cc2)CC1	14.0	2.8	-14.0	-0.6	98.0	-0.5
COc1ccc(O)c(/C=N/NC(=O)c2c(C)nnn2-c2nonc2N)c1	-100.6	-4.4	100.6*	-3.1	99.0	2.3
O=C(Nc1ccccc1C(=O)Nc1ccccc1C(=O)O)c1ccccc1	-7.9	2.6	7.9	-2.2	99.0	2.8
CN(C)c1ccc(C(O)Cc2nc3ccccc3n2C)cc1 (configuration not stated)	-13.4	60.1*	13.4	-2.8	102.0	-3.3
CC(Nc1ccc(Cl)cc1)c1cc(Cl)ccc1O (configuration not stated)	373.1*	5.4	-373.1	-0.2	98.0	-0.3
C[C@@]12C(=O)OC(=O)[C@]1(C)C1CCC2O1	-88.9	-11.6	88.9*	-14.9	94.0	.
Cc1ccccc1-c1cc(C(=O)Nc2nc3c(s2)CCCC3)c2ccccc2n1	-73.8	23.5	?	-0.1	105.0	-0.6
Cc1ccc2nc(/C(C#N)=C/c3ccc(O)c(O)c3)[nH]c2c1	-7.9	61.6*	7.9	7.0	139.0	3.1
COc1ccc(Cl)cc1Nc1cc(C)nc2nc(C)nn12	2.6	70.7*	-2.6	0.1	102.0	-0.1
O=C(Nc1nc(-c2cccs2)cs1)c1ccc(S(=O)(=O)N2CCCCC2)cc1	.	19.6	.	-2.5	97.0	-0.3

Screens from PubChem.
